Data as given in BindingDB's records for doi:10.1021/jm950716i (Cortech, 1996).

Target: T1, B2 bradykinin receptor (Rattus norvegicus, UniProt P25023)
T1 sequence (P25023 whole entry): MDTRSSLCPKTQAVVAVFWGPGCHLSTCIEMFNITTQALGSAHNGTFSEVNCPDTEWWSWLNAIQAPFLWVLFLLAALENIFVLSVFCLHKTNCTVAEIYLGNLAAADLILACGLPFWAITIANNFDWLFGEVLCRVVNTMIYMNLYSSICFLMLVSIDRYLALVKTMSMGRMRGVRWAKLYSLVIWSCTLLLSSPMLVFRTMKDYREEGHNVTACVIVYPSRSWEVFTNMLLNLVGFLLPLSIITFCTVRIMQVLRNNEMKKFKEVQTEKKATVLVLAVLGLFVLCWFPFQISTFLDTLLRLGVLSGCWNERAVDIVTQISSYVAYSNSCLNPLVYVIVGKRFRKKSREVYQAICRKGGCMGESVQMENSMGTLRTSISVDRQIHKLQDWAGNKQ
Assay: In vitro Bradykinin receptor B2 antagonist activity by using rat uterus functional assay
Procedure, shortened: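 Uterine horns from female Sprague-Dawley rats primed with stilbesterol (100 μg/kg) 18 h earlier. Tissue held at 1 g tension in De Jalon's solution, 31 °C, aerated. […] Potency by Arunlakshana-Schild analysis.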

Kd: 0.0224 µM
SMILES: N=C(N)NCCCCC(=O)N1CCC[C@@H]1C(=O)N1C[C@@H](O)C[C@@H]1C(=O)NCC(=O)N[C@@H](Cc1cccs1)C(=O)N[C@@H](CO)C(=O)N1Cc2ccccc2C[C@@H]1C(=O)N(CC(=O)N[C@@H](CCCNC(=N)N)C(=O)O)C1CCCCC1
